Holding throughout (type): functional
Assay [1] has as its system Mycobacterium tuberculosis variant bovis. As to the kind of experiment: In vitro activity against Mycobacterium. tuberculosis (strain type-ATCC 27289).at pH 5.8. The procedure, abridged: (§1)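 Middlebrook 7H10 agar plus 10% OADC at pH 5.8 in compartmented plates, with serial twofold dilutions from 200 to 3.12 µg/mL. Plates were prepared 24–48 h before use and stored at 4 °C. A drug-free compartment was included per isolate. Incubation was 37 °C for 4 weeks. MIC was the lowest level producing 99% (2 log) inhibition of growth.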

The test system is the same in assay [2]. Description: In vitro activity against Mycobacterium. tuberculosis (strain type-ATCC 27289).at pH 6.6. In outline:
(§2)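 Twofold serial dilutions (200–3.12 µg/mL) in 7H10 agar with 10% OADC enrichment at pH 6.6, in compartmented plates. Plates were stored at 4 °C and used within 24–48 h. A no-drug compartment served as control for each isolate. Plates were incubated for 4 weeks at 37 °C. MIC was the lowest concentration giving 99% (2 log) growth inhibition.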

Assay [3] has the same test system. As to the kind of experiment: In vitro inhibitory activity against Mycobacterium tuberculosis (strain type-ATCC 27289) at pH 5.8. The procedure, abridged: as §1
The test system is the same in assay [4]. Description: In vitro inhibitory activity against Mycobacterium tuberculosis (strain type-ATCC 27289). at pH 6.6. In outline:
as §2

For assay [5] the test system is unchanged. As to the kind of experiment: In vitro activity against Mycobacterium. tuberculosis (strain type-ATCC 27289). at pH 6.6. The procedure, abridged: as §2
Assay [6] has the same test system. Description: In vitro activity against Mycobacterium. tuberculosis (strain type-ATCC 27289)at pH 5.8. In outline:
as §1

Assay [7] shares this test system. Description: In vitro activity against Mycobacterium. tuberculosis (strain type-ATCC 27289)at pH 6.6. The procedure, abridged:
as §2

The test system is the same in assay [8]. Description: In vitro inhibitory activity against Mycobacterium. tuberculosis (strain type-ATCC 27289).at pH 5.8. The procedure, abridged:
as §1

For assay [9] the test system is unchanged. Description: In vitro inhibitory activity against Mycobacterium. tuberculosis (strain type-ATCC 27289).at pH 6.6. In outline:
as §2

The test system is the same in assay [10]. As to the kind of experiment: In vitro inhibitory activity against Mycobacterium tuberculosis (strain type-ATCC 27289). at pH 5.8. The procedure, abridged: as §1

In brackets after ≈: the same amount, converted by molar mass.

Regarding `C=CCOC(=O)c1cnccn1`, the MIC in [1] is below 3.12 µg/mL; in [2], 200 µg/mL (≈ 1220 µM).

As for `CCCOC(=O)c1cnccn1`, the MIC amounted to 6.25 µg/mL (≈ 37.6 µM) in assay [1] and 25 µg/mL (≈ 150 µM) in assay [2].

As for `O=C(O)c1cnccn1` [PYRAZINOIC ACID], the MIC in [3] is 100 µg/mL (≈ 806 µM); in [4], above 200 µg/mL.

Regarding `O=C(OCC(F)(F)F)c1cnccn1`, the MIC in [5] was above 200 µg/mL; in [1], 25 µg/mL (≈ 121 µM).

In assay [6], `O=C(OCCCl)c1cnccn1` yielded an MIC of 6.25 µg/mL (≈ 33.5 µM).

As to `O=C(Oc1c(F)c(F)c(F)c(F)c1F)c1cnccn1`, the figures for the MIC in assay [7] and in assay [1] were 100 µg/mL (≈ 345 µM) and 12.5 µg/mL (≈ 43.1 µM), respectively.

As to `O=C(OC(C(F)(F)F)C(F)(F)F)c1cnccn1`, the MIC in assay [1] is above 200 µg/mL.

Turning to `O=C(Oc1ccc(-c2ccccc2)cc1)c1cnccn1`, the MIC in [1] is 25 µg/mL (≈ 90.5 µM); in assay [2], 100 µg/mL (≈ 362 µM).

For `O=C(OCCBr)c1cnccn1`, the MIC in assay [2] is above 200 µg/mL.

With `NC(=O)c1cnccn1` [PYRAZINAMIDE], the MIC in [8] and in assay [9] was above 200 µg/mL throughout.

Turning to `CC(C)(C)c1ccc(OC(=O)c2cnccn2)cc1`, the MIC worked out at 25 µg/mL (≈ 97.5 µM) in [1] and 200 µg/mL (≈ 780 µM) in assay [2].

Consider `CN(C)CCOC(=O)c1cnccn1`, for which the MIC in assay [10] is 12.5 µg/mL (≈ 64 µM); in [4] it was 200 µg/mL (≈ 1020 µM).

For the compound `Cc1ccc(OC(=O)c2cnccn2)cc1`, the MIC in assay [1] was determined as 6.25 µg/mL (≈ 29.2 µM); in [2] it was 50 µg/mL (≈ 233 µM).

Regarding `O=C(Oc1ccc([N+](=O)[O-])cc1)c1cnccn1`, the MIC in assay [1] is 3.12 µg/mL (≈ 12.7 µM); in assay [2] it was 100 µg/mL (≈ 408 µM).

A word on the MIC: it is the smallest concentration in the dilution series that meets the test's criterion for growth inhibition. High values mean a need for much substance, low ones inhibition by little substance.

The values above are taken from ChEMBL document CHEMBL1125418, “Antimycobacterial activity of a series of pyrazinoic acid esters” (1992).
